In ChEMBL document CHEMBL1130156, “Evolution of the Dmt-Tic pharmacophore: N-terminal methylated derivatives with extraordinary delta opioid antagonist activity” (J Med Chem, 1997):
Active and inactive are the calls of the source. The calls are words filed in the database; no cut-off is given here. Where a SMILES comes first, the peptide text is derived from it. [ ]: non-standard residue; d: D form. ξ: configuration not given here. Dmt = Cc1cc(O)cc(C)c1C[C@H](N)C(=O)O; NMeY = CN[CH](Cc1ccc(O)cc1)C(=O)O; Tic = O=C(O)[CH]1Cc2ccccc2CN1; ξTic = O=C(O)C1Cc2ccccc2CN1

Legend:
[1] = molecular target: Mu-type opioid receptor (Cavia porcellus) (UniProt P97266); assay: Antagonist activity against Opioid receptor mu 1 in guinea pig ileum assay; '-' indicates inactive; type: functional, tissue-based
Mu-type opioid receptor (Cavia porcellus), sequence (P97266 whole entry): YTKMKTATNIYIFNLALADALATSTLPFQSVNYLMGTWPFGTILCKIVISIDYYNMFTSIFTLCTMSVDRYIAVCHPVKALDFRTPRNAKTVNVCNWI
Method in brief: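 Electrically stimulated mouse vas deferens or guinea pig ileum strips in Krebs' solution; agonist concentration–response curves run without and with rising antagonist concentrations; pA2 by Schild (Arunlakshana–Schild) analysis.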

Mu-type opioid receptor [2] = molecular target: Mu-type opioid receptor (Rattus norvegicus, UniProt P33535); assay: Binding affinity for Opioid receptor mu 1 by displacement of [3H]- DAGO
Mu-type opioid receptor (Rattus norvegicus, UniProt P33535), sequence (P33535 whole entry): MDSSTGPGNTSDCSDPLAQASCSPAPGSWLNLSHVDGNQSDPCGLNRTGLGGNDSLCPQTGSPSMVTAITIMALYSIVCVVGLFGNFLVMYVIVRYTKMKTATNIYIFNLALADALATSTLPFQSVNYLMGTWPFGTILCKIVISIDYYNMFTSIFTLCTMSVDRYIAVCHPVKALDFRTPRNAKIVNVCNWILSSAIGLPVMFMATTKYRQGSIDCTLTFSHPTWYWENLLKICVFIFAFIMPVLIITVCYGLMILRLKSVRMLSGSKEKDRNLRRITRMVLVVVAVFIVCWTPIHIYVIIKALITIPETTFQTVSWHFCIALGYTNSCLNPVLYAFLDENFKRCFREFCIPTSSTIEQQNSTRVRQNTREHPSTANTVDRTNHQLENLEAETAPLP
Method in brief: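 Rat brain (Sprague–Dawley, minus cerebellum) synaptosomal membranes, preincubated to strip endogenous opioids. Equilibrium displacement of [3H]DPDPE (δ) or [3H]DAGO (μ); nonspecific binding defined with 2 μM unlabeled ligand. Peptides spanned 3–4 log units. Duplicates, ≥3 membrane preparations; Ki by Cheng–Prusoff; mean ± SEM, n = independent preparations.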

[3] = molecular target: T1, Delta-type opioid receptor (Rattus norvegicus, UniProt P33533); assay: Binding affinity for Opioid receptor delta 1 by displacement of [3H]- DPDPE
T1 sequence (P33533 whole entry): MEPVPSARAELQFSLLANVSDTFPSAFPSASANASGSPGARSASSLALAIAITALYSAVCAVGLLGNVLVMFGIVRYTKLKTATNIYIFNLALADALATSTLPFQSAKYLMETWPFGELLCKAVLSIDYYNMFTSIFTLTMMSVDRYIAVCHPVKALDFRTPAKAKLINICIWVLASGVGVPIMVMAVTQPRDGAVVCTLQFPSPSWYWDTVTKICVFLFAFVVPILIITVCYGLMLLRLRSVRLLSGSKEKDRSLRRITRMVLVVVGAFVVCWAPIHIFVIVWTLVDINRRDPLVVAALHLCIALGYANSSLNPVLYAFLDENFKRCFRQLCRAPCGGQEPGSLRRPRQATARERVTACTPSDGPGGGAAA
Method in brief: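 Rat brain (Sprague–Dawley, minus cerebellum) synaptosomal membranes, preincubated to strip endogenous opioids. Equilibrium displacement of [3H]DPDPE (δ) or [3H]DAGO (μ); nonspecific binding defined with 2 μM unlabeled ligand. Peptides spanned 3–4 log units.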

Mu-type opioid receptor [4] = molecular target: T2, Mu-type opioid receptor (Cavia porcellus, UniProt P97266); assay: Inhibitory activity against Opioid receptor mu 1 in an in vitro guinea pig ileum assay; type: tissue-based
T2 sequence (P97266 whole entry): as the sequence (P97266 whole entry) above

[5] = molecular target: Opioid receptors; mu & delta (Rattus norvegicus) (UniProt P33533+P33535); assay: Ratio of the affinity for delta and mu opioid receptors (Ki mu/Ki delta) shows delta opioid receptor selectivity; type: protein assay
Opioid receptors; mu & delta (Rattus norvegicus), sequence (P33533 whole entry, looked up): as the sequence (P33533 whole entry) above
Opioid receptors; mu & delta (Rattus norvegicus), sequence (P33535 whole entry, looked up): as the sequence (P33535 whole entry) above

[6] = system: Delta-type opioid receptor; assay: GPI/MVD ratio is based on Ke (antilog of pA2 value of antagonistic activity of compound for delta opioid receptor) and IC50 values; type: functional
[7] = molecular target: Delta-type opioid receptor (Mus musculus, UniProt P32300); assay: Antagonist activity against Opioid receptor delta 1 in mouse vas deferens assay
Delta-type opioid receptor (Mus musculus, UniProt P32300), sequence (P32300 whole entry): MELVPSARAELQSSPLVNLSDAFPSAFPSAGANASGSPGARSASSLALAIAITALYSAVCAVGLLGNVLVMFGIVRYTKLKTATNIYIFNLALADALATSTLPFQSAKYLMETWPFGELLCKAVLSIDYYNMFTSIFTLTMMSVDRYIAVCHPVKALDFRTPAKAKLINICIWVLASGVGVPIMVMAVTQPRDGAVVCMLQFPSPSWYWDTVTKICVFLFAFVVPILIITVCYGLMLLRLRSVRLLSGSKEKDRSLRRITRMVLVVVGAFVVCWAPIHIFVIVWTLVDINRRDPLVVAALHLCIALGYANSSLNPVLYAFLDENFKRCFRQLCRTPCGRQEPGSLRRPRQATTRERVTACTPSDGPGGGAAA

[8] = molecular target: Delta-type opioid receptor (Mus musculus) (UniProt P32300); details: Vas deferens
Delta-type opioid receptor (Mus musculus), sequence (P32300 whole entry): as above

Mu-type opioid receptor [9] = molecular target: T2, Mu-type opioid receptor; assay: Inhibitory activity against Opioid receptor mu 1 in an in vitro guinea pig ileum assay; '-' indicates inactive; type: tissue-based
Mu-type opioid receptor [10] = molecular target: T2, Mu-type opioid receptor; assay: Antagonist activity against Opioid receptor mu 1 iin a guinea pig ileum assay
[11] = molecular target: T1, Delta-type opioid receptor; assay: Agonist activity for Opioid receptor delta 1; type: functional
[12] = molecular target: Mu-type opioid receptor (Cavia porcellus) (UniProt P97266); details: Ileum
[13] = molecular target: Delta-type opioid receptor (Mus musculus) (UniProt P32300); details: Vas deferens; remark: listed apart in the source

**Q.** With `CN[C@@H](Cc1c(C)cc(O)cc1C)C(=O)N1Cc2ccccc2C[C@H]1C(=O)N[C@@H](C)C(=O)O` as the compound, how does the pA2 [1] read?
**A.** inactive

**Q.** And the Ki (Mu-type opioid receptor [2])?
**A.** 5850 nM

**Q.** What about the Ki [3] of the same compound?
**A.** 0.136 nM

**Q.** What about the IC50 (Mu-type opioid receptor [4]) of the same compound?
**A.** > 10000 nM

**Q.** What about the Ratio [5] of the same compound?
**A.** 43000

**Q.** What about the Ratio [6] of the same compound?
**A.** > 7100

**Q.** And the Kb [7]?
**A.** 1.58 nM

**Q.** How did the pA2 [1] turn out when `Cc1cc(O)cc(C)c1C[C@H](N)C(=O)N1Cc2ccccc2C[C@H]1C(=O)O` was run?
**A.** inactive

**Q.** And the IC50 (Mu-type opioid receptor [4])?
**A.** > 10000 nM

**Q.** What about the pA2 [8] of the same compound?
**A.** 8.2

**Q.** Which results are given for `Cc1cc(O)cc(C)c1C[C@@H](C(=O)N1Cc2ccccc2C[C@H]1C(=O)N[C@@H](C)C(=O)O)N(C)C`?
**A.** Ki (Mu-type opioid receptor [2]): 1520 nM; IC50 (Mu-type opioid receptor [9]): Not Active; Ki [3]: 0.0755 nM; Ratio [5]: 20000; Kb (Mu-type opioid receptor [10]): 1580 nM; Ratio [6]: 7180; Kb [7]: 0.251 nM

**Q.** `Cc1cc(O)cc(C)c1C[C@H](N)C(=O)N1Cc2ccccc2C[C@H]1C(=O)N[C@@H](C)C(=O)O` was tested. Which IC50 (Mu-type opioid receptor [4]) did it give?
**A.** > 10000 nM

**Q.** `Cc1cc(O)cc(C)c1C[C@H](C(=O)N1Cc2ccccc2CC1C(=O)O)N(C)C` (some centres undefined) was tested. Which pA2 [1] did it give?
**A.** inactive

**Q.** And the Ki (Mu-type opioid receptor [2])?
**A.** 13100 nM

**Q.** And the Ki [3]?
**A.** 5.74 nM

**Q.** And the IC50 (Mu-type opioid receptor [4])?
**A.** > 10000 nM

**Q.** And the Ratio [5]?
**A.** 2280

**Q.** And the Ratio [6]?
**A.** > 4200

**Q.** And the Kb [7]?
**A.** 2.51 nM

**Q.** For `CC(C)[C@H](NC(=O)[C@H](CC(=O)O)NC(=O)[C@H](Cc1ccccc1)NC(=O)[C@@H](C)NC(=O)[C@@H](N)Cc1ccc(O)cc1)C(=O)N[C@H](C(=O)NCC(N)=O)C(C)C` [DELTORPHIN C], which IC50 [11] is on record?
**A.** 0.54 nM

**Q.** What does the source list for `CNC(Cc1ccc(O)cc1)C(=O)N1Cc2ccccc2CC1C(=O)O` (centres undefined) (H-[NMeY]-[Tic]-OH; configuration not given here)?
**A.** Ki (Mu-type opioid receptor [2]): 12400 nM; Ki [3]: 74.7 nM; Ratio [5]: 166

**Q.** Which results are given for `CN(C)[C@@H](Cc1ccc(O)cc1)C(=O)N1Cc2ccccc2CC1C(=O)O` (some centres undefined)?
**A.** Ki (Mu-type opioid receptor [2]): 11500 nM; Ki [3]: 43.5 nM; Ratio [5]: 265

**Q.** How did the pA2 [1] turn out when `CN[C@H](Cc1c(C)cc(O)cc1C)C(=O)N1Cc2ccccc2CC1C(=O)O` (some centres undefined) was run?
**A.** inactive

**Q.** What about the Ki (Mu-type opioid receptor [2]) of the same compound?
**A.** 2000 nM

**Q.** And the Ki [3]?
**A.** 3.19 nM

**Q.** And the IC50 (Mu-type opioid receptor [4])?
**A.** > 10000 nM

**Q.** What about the Ratio [5] of the same compound?
**A.** 628

**Q.** And the Ratio [6]?
**A.** > 71

**Q.** And the Kb [7]?
**A.** 158 nM

**Q.** Which pA2 [12] does the source give for `Oc1ccc2c3c1O[C@H]1c4[nH]c5ccccc5c4C[C@@]4(O)[C@@H](C2)N(CC2CC2)CC[C@]314` [NALTRINDOLE] here?
**A.** 7.3

**Q.** What about the IC50 (Mu-type opioid receptor [9]) of the same compound?
**A.** Not Active

**Q.** And the pA2 [8]?
**A.** 9.2

**Q.** What about the Ratio [6] of the same compound?
**A.** 76

**Q.** For `Cc1cc(O)cc(C)c1C[C@@H](C(=O)N1Cc2ccccc2CC1C(=O)O)N(C)C` (some centres undefined), which Ki (Mu-type opioid receptor [2]) is on record?
**A.** 2440 nM

**Q.** What about the IC50 (Mu-type opioid receptor [9]) of the same compound?
**A.** Not Active

**Q.** What about the Ki [3] of the same compound?
**A.** 0.118 nM

**Q.** What about the Ratio [5] of the same compound?
**A.** 20600

**Q.** What about the Kb (Mu-type opioid receptor [10]) of the same compound?
**A.** 1580 nM

**Q.** And the Ratio [6]?
**A.** 5640

**Q.** And the Kb [7]?
**A.** 0.398 nM

**Q.** `CN[C@H](Cc1c(C)cc(O)cc1C)C(=O)N1Cc2ccccc2C[C@H]1C(=O)N[C@@H](C)C(=O)O` was tested. Which Ki (Mu-type opioid receptor [2]) did it give?
**A.** 19200 nM

**Q.** What about the Ki [3] of the same compound?
**A.** 106 nM

**Q.** What about the Ratio [5] of the same compound?
**A.** 181

**Q.** For `CN[C@@H](Cc1c(C)cc(O)cc1C)C(=O)N1Cc2ccccc2CC1C(N)=O` (some centres undefined), which Ki (Mu-type opioid receptor [2]) is on record?
**A.** 955 nM

**Q.** And the Ki [3]?
**A.** 0.383 nM

**Q.** And the IC50 (Mu-type opioid receptor [4])?
**A.** > 10000 nM

**Q.** What about the Ratio [5] of the same compound?
**A.** 2490

**Q.** And the Ratio [6]?
**A.** > 4550

**Q.** What about the Kb [7] of the same compound?
**A.** 2.51 nM

**Q.** For `Cc1cc(O)cc(C)c1CC(C)C(=O)N1Cc2ccccc2CC1C(=O)O` (centres undefined), which Ki (Mu-type opioid receptor [2]) is on record?
**A.** 71400 nM

**Q.** What about the Ki [3] of the same compound?
**A.** 1300 nM

**Q.** And the Ratio [5]?
**A.** 55

**Q.** What does the source list for `CN[C@@H](Cc1c(C)cc(O)cc1C)C(=O)N1Cc2ccccc2CC1C(=O)O` (some centres undefined)?
**A.** pA2 [1]: inactive; Ki (Mu-type opioid receptor [2]): 379 nM; Ki [3]: 0.203 nM; IC50 (Mu-type opioid receptor [4]): > 10000 nM; Ratio [5]: 1870; Ratio [6]: > 3570; Kb [7]: 3.16 nM

**Q.** What does the source list for `Cc1cc(O)cc(C)c1C[C@H](N)C(=O)N1Cc2ccccc2C[C@H]1C(=O)NC(C)C(=O)O` (some centres undefined)?
**A.** pA2 [1]: inactive; Ratio [5]: 20400; pA2 [8]: 8.4; Ratio [6]: > 2500

**Q.** With `N[C@@H](Cc1ccc(O)cc1)C(=O)N1Cc2ccccc2C[C@H]1C(=O)O` (H-Tyr-[Tic]-OH) as the compound, how does the Ki (Mu-type opioid receptor [2]) read?
**A.** 28400 nM

**Q.** What about the Ki [3] of the same compound?
**A.** 192 nM

**Q.** And the Ratio [5]?
**A.** 148

**Q.** With `Cc1cc(O)cc(C)c1C[C@@H](C(=O)N1Cc2ccccc2CC1C(N)=O)N(C)C` (some centres undefined) as the compound, how does the Ki (Mu-type opioid receptor [2]) read?
**A.** 511 nM

**Q.** And the IC50 (Mu-type opioid receptor [9])?
**A.** Not Active

**Q.** What about the Ki [3] of the same compound?
**A.** 0.309 nM

**Q.** What about the Ratio [5] of the same compound?
**A.** 1660

**Q.** What about the Kb (Mu-type opioid receptor [10]) of the same compound?
**A.** 501 nM

**Q.** What about the Ratio [6] of the same compound?
**A.** 4500

**Q.** What about the Kb [7] of the same compound?
**A.** 0.126 nM

**Q.** Which Ki (Mu-type opioid receptor [2]) does the source give for `Cc1cc(O)cc(C)c1C[C@H](C(=O)N1Cc2ccccc2C[C@H]1C(=O)N[C@@H](C)C(=O)O)N(C)C` here?
**A.** 19000 nM

**Q.** And the Ki [3]?
**A.** 108 nM

**Q.** What about the Ratio [5] of the same compound?
**A.** 176

**Q.** For `Cc1cc(O)cc(C)c1CC(N)C(=O)N1Cc2ccccc2C[C@H]1C(=O)O` (single isomer, unassigned), which pA2 [1] is on record?
**A.** inactive

**Q.** And the Ki (Mu-type opioid receptor [2])?
**A.** 11000 nM

**Q.** And the IC50 (Mu-type opioid receptor [9])?
**A.** Not Active

**Q.** And the pA2 [13]?
**A.** inactive

**Q.** What does the source list for `CN[C@H](Cc1c(C)cc(O)cc1C)C(=O)N1Cc2ccccc2CC1C(N)=O` (some centres undefined)?
**A.** pA2 [1]: inactive; Ki (Mu-type opioid receptor [2]): 1330 nM; IC50 (Mu-type opioid receptor [9]): Not Active; Ki [3]: 11.2 nM; Ratio [5]: 119; pA2 [13]: inactive

**Q.** With `Cc1cc(O)cc(C)c1C[C@@H](N)C(=O)N1Cc2ccccc2C[C@H]1C(=O)N[C@@H](C)C(=O)O` as the compound, how does the pA2 [1] read?
**A.** inactive

**Q.** And the Ki (Mu-type opioid receptor [2])?
**A.** 2560 nM

**Q.** What about the Ki [3] of the same compound?
**A.** 13 nM

**Q.** And the IC50 (Mu-type opioid receptor [4])?
**A.** > 10000 nM

**Q.** What about the Ratio [5] of the same compound?
**A.** 197

**Q.** And the pA2 [8]?
**A.** 6.9

**Q.** What about the Ratio [6] of the same compound?
**A.** > 88

**Q.** How did the Ki [3] turn out when `Cc1cc(O)cc(C)c1C[C@H](N)C(=O)N1Cc2ccccc2CC1C(N)=O` (some centres undefined) (H-[Dmt]-[ξTic]-NH2) was run?
**A.** 1.22 nM
